From ChEMBL document CHEMBL1148054, “Chemical and bioactive constituents from Zanthoxylum simulans” (J Nat Prod, 1994)
The source made the active and inactive calls. No cut-off for these calls is given here.

Assays:
KB = assay: Cytotoxicity against human KB cells; assay type: functional; conditions: read-out: ED50 (the source's name)
Method in brief: (§1)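 Cultured human cancer lines and murine P-388 cells. Complete dose-response data from at least five concentrations of test substance, each tested in duplicate.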

HL-60 [1] = assay: Induction of terminal cell differentiation in human HL60 cells assessed as inhibition of [3H]thymidine incorporation at 8.1 uM after 4 days by liquid scintillation; assay type: functional; set-up: scale not given: the % may be the effect or the level left
Method in brief: (§2)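 HL-60 cells were kept in RPMI 1640 with 5% heat-inactivated calf serum and penicillin/streptomycin at 37° under 5% CO2. Log-phase cells were diluted to 1.2×10^5 cells/ml and preincubated 18 h. Samples were added in DMSO (final 0.1%; vehicle controls matched) for 4 days. Aliquots then got 0.5 μCi/ml [3H]thymidine for 16 h more, were harvested and scintillation-counted. % incorporation per 10^6 cells = sample DPM / DMSO-control DPM.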

ZR-75-1 = assay: Cytotoxicity against human ZR-75-1 cells; assay type: functional; conditions: ZR-75-1, read-out: ED50; method in brief: as §1
HL-60 [2] = assay: Induction of terminal cell differentiation in human HL60 cells assessed as naphthol AS-D chloroacetate esterase activity at 32.3 uM after 4 days; assay type: functional
Method in brief: (§3)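 HL-60 cells were grown in RPMI 1640 with 5% heat-inactivated calf serum at 37°, 5% CO2. They were diluted to 1.2×10^5 cells/ml, preincubated 18 h, then exposed 4 days to DMSO-dissolved samples (final DMSO 0.1%, matched vehicle controls). Specific esterase (naphthol AS-D chloroacetate) was scored cytochemically with a commercial kit as the percentage of differentiated cells.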

[3] = Cytotoxicity against human U373 cells; assay type: functional, U-373MG ATCC; conditions: U373 MG, read-out: ED50; method in brief: as §1
HL-60 [4] = assay: Induction of cell differentiation in human HL60 cells assessed as alpha naphthyl esterase activity at 16.2 uM after 4 days; assay type: functional
Method in brief: (§4)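 HL-60 cells in RPMI 1640 with 5% heat-inactivated calf serum at 37° under 5% CO2. Log-phase cells diluted to 1.2×10^5 cells/ml and preincubated 18 h, then samples added in DMSO (final 0.1%, DMSO controls). Cells scored after 4 days.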

HL-60 [5] = assay: Induction of terminal cell differentiation in human HL60 cells at 8.1 uM after 4 days by NBT reduction assay; assay type: functional
Method in brief: (§5)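 Log-phase HL-60 cells (RPMI 1640, 5% heat-inactivated calf serum, 37°, 5% CO2) were diluted to 1.2×10^5 cells/ml, preincubated 18 h, then treated 4 days with samples in DMSO (final 0.1%; DMSO controls). 10^6 cells were mixed 1:1 with fresh PBS holding 2 mg/ml NBT and 5 μg/ml TPA, 1 h at 37°. Formazan-positive cells were counted microscopically as % NBT-positive.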

HL-60 [6] = assay: Cytotoxicity against human HL60 cells at 64.6 uM by NBT reduction assay; assay type: cell-based; conditions: hl-60, 64.6 µM; method in brief: as §4
[7] = Cytotoxicity against human BC1 cells; assay type: functional; conditions: read-out: ED50 (the source's name); method in brief: as §1
SK-MEL = assay: Cytotoxicity against human SK-MEL cells; assay type: functional; conditions: read-out: ED50 (the source's name); method in brief: as §1
HL-60 [8] = assay: Induction of terminal cell differentiation in human HL60 cells assessed as cell viability at 8.1 uM by trypan blue exclusion method; assay type: functional; conditions: read-out: Activity
Method in brief: (§6)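 HL-60 cells preincubated 18 h at 1.2×10^5 cells/ml, then exposed 4 days to samples in DMSO (final 0.1%). Viability by trypan blue exclusion: viable/(viable+dead)×100. Cell counts also taken after 4 days.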

HL-60 [9] = assay: Cytotoxicity against human HL60 cells at 64.6 uM by alpha naphthyl esterase activity assay; assay type: cell-based; conditions: hl-60, 64.6 µM
Method in brief: (§7)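 After 4-day treatment of HL-60 cells (samples in DMSO, final 0.1%), cells stained cytochemically for α-naphthyl acetate esterase or naphthol AS-D chloroacetate esterase.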

Platelet [10] = assay: Antiplatelet activity against rabbit platelet assessed as inhibition of collagen-induced platelet aggregation at 100 ug/ml; assay type: functional; conditions: Oryctolagus cuniculus
HL-60 [11] = assay: Cytotoxicity against human HL60 cells by [3H]thymidine incorporation assay; assay type: cell-based
Method in brief: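 After 4-day sample treatment, 100 μl of HL-60 cells pulsed with 0.5 μCi/ml [3H]thymidine (65 Ci/mmol) for 16 h. Cells harvested and counted by liquid scintillation. Incorporation per 10^6 cells given as sample DPM divided by DMSO-control DPM.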

HL-60 [12] = assay: Induction of terminal cell differentiation in human HL60 cells at 4 uM after 4 days by NBT reduction assay; assay type: functional; method in brief: as §5
Platelet [13] = assay: Antiplatelet activity against rabbit platelet assessed as inhibition of arachidonic acid-induced platelet aggregation at 100 ug/ml; assay type: functional; conditions: Oryctolagus cuniculus
[14] = Cytotoxicity against human multidrug-resistant KBV1 cells in presence of vinblastine; assay type: functional; conditions: KB-V1, read-out: ED50 (the source's name); method in brief: as §1
HL-60 [15] = assay: Induction of terminal cell differentiation in human HL60 cells assessed as inhibition of [3H]thymidine incorporation at 4 uM after 4 days by liquid scintillation; assay type: functional; set-up: scale not given: the % may be the effect or the level left; method in brief: as §2
LNCaP = assay: Cytotoxicity against human LNCAP cells; assay type: functional; conditions: read-out: ED50; method in brief: as §1
HL-60 [16] = assay: Induction of terminal cell differentiation in human HL60 cells assessed as naphthol AS-D chloroacetate esterase activity at 8.1 uM after 4 days; assay type: functional; method in brief: as §3
Col2 = assay: Cytotoxicity against human Col2 cells; assay type: functional; conditions: read-out: ED50 (the source's name); method in brief: as §1
HL-60 [17] = assay: Induction of cell differentiation in human HL60 cells assessed as alpha naphthyl esterase activity at 8.1 uM after 4 days; assay type: functional; method in brief: as §4
HL-60 [18] = assay: Induction of terminal cell differentiation in human HL60 cells assessed as cell viability at 64.6 uM by trypan blue exclusion method; assay type: functional; conditions: read-out: Activity; method in brief: as §6
Lu1 = assay: Cytotoxicity against human Lu1 cells; assay type: functional; conditions: read-out: ED50 (the source's name); method in brief: as §1
HL-60 [19] = assay: Induction of terminal cell differentiation in human HL60 cells assessed as cell viability at 32.3 uM by trypan blue exclusion method; assay type: functional; conditions: read-out: Activity; method in brief: as §6
HL-60 [20] = assay: Induction of terminal cell differentiation in human HL60 cells assessed as cell viability at 16.2 uM by trypan blue exclusion method; assay type: functional; conditions: read-out: Activity; method in brief: as §6
HL-60 [21] = assay: Induction of terminal cell differentiation in human HL60 cells assessed as naphthol AS-D chloroacetate esterase activity at 4 uM after 4 days; assay type: functional; method in brief: as §3
HL-60 [22] = assay: Induction of terminal cell differentiation in human HL60 cells assessed as inhibition of [3H]thymidine incorporation at 16.2 uM after 4 days by liquid scintillation; assay type: functional; set-up: scale not given: the % may be the effect or the level left; method in brief: as §2
HT-1080 = assay: Cytotoxicity against human HT1080 cells; assay type: functional; conditions: read-out: ED50 (the source's name); method in brief: as §1
HL-60 [23] = assay: Induction of cell differentiation in human HL60 cells assessed as alpha naphthyl esterase activity at 4 uM after 4 days; assay type: functional; method in brief: as §4
A-431 = assay: Cytotoxicity against human A431 cells; assay type: functional; conditions: read-out: ED50 (the source's name); method in brief: as §1
P388 = assay: Cytotoxicity against mouse P388 cells; assay type: functional; conditions: read-out: ED50 (the source's name); method in brief: as §1
HL-60 [24] = assay: Induction of terminal cell differentiation in human HL60 cells at 16.2 uM after 4 days by NBT reduction assay; assay type: functional; method in brief: as §5
HL-60 [25] = assay: Induction of terminal cell differentiation in human HL60 cells assessed as naphthol AS-D chloroacetate esterase activity at 16.2 uM after 4 days; assay type: functional; method in brief: as §3
[26] = Cytotoxicity against human multidrug-resistant KBV1 cells in absence of vinblastine; assay type: functional; conditions: KB-V1, read-out: ED50 (the source's name); method in brief: as §1
HL-60 [27] = assay: Induction of terminal cell differentiation in human HL60 cells assessed as cell viability at 4 uM by trypan blue exclusion method; assay type: functional; conditions: read-out: Activity; method in brief: as §6
HL-60 [28] = assay: Induction of terminal cell differentiation in human HL60 cells assessed as inhibition of [3H]thymidine incorporation at 32.3 uM after 4 days by liquid scintillation; assay type: functional; set-up: scale not given: the % may be the effect or the level left; method in brief: as §2
HL-60 [29] = assay: Induction of terminal cell differentiation in human HL60 cells at 32.3 uM after 4 days by NBT reduction assay; assay type: functional; method in brief: as §5
Platelet [30] = assay: Antiplatelet activity against rabbit platelet assessed as inhibition of platelet activating factor-induced platelet aggregation at 100 ug/ml; assay type: functional; conditions: Oryctolagus cuniculus
HL-60 [31] = assay: Induction of cell differentiation in human HL60 cells assessed as alpha naphthyl esterase activity at 32.3 uM after 4 days; assay type: functional; method in brief: as §4
HL-60 [32] = assay: Cytotoxicity against human HL60 cells at 64.6 uM by naphthol AS-D chloroacetate esterase activity; assay type: cell-based; conditions: hl-60, 64.6 µM; method in brief: as §7

CC(C)=CCCC1(C)C=Cc2c(c3ccccc3n(C)c2=O)O1 (stereo unspecified)
EC50 (KB): 15.2 µM
Activity (HL-60 [1]): 0%
EC50 (ZR-75-1): 10 µM
Activity (HL-60 [2]): 14.5%
EC50 [3]: 17.1 µM
Activity (HL-60 [4]): 7.4%
Activity (HL-60 [5]): 8%
Activity (HL-60 [6]): Toxic
EC50 [7]: 28.8 µM
EC50 (SK-MEL): 28.4 µM
viability at 8.1 µM (HL-60 [8]): 95%
Activity (HL-60 [9]): Toxic
Activity (Platelet [10]): inactive
Activity (HL-60 [11]): Toxic
Activity (HL-60 [12]): 3.5%
Activity (Platelet [13]): inactive
EC50 [14]: 6.5 µM
Activity (HL-60 [15]): 0%
EC50 (LNCaP): 18.7 µM
Activity (HL-60 [16]): 5.5%
EC50 (Col2): 30.4 µM
Activity (HL-60 [17]): 5.5%
viability at 64.6 µM (HL-60 [18]): 9%
EC50 (Lu1): 28.8 µM
viability at 32.3 µM (HL-60 [19]): 78%
viability at 16.2 µM (HL-60 [20]): 93%
Activity (HL-60 [21]): 5%
Activity (HL-60 [22]): 0%
EC50 (HT-1080): 28.8 µM
Activity (HL-60 [23]): 4.5%
EC50 (A-431): 28.8 µM
EC50 (P388): 5.2 µM
Activity (HL-60 [24]): 9%
Activity (HL-60 [25]): 6.5%
EC50 [26]: 21.3 µM
viability at 4 µM (HL-60 [27]): 98%
Activity (HL-60 [28]): 0%
Activity (HL-60 [29]): 15.4%
Activity (Platelet [30]): inactive
Activity (HL-60 [31]): 24.3%
Activity (HL-60 [32]): Toxic
